Measurements published in ChEMBL document CHEMBL5705905, “Pharmacological targeting of kinases MST1 and MST2 augments tissue repair and regeneration” (Sci Transl Med, 2016).
The source made the active and inactive calls. The calls are words filed in the database; no cut-off is given here.

Experiments:
[1] = test system: Tyrosine-protein kinase ABL1 (Homo sapiens), P00519 [H396P]; assay: Inhibition of phosphorylated ABL1 H396P mutant (unknown origin) assessed as remaining activity at 1 uM by Kinome scan method relative to control
[2] = target: Serine/threonine-protein kinase BRSK1 (Homo sapiens) (UniProt Q8TDC3); assay: Inhibition of BRSK1 (unknown origin) assessed as remaining activity at 1 uM by Kinome scan method relative to control
Method in brief: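 Active-site-dependent competition-binding (KINOMEscan) panel of 468 kinases, test compound at 1 μM (from a 10 mM DMSO stock). Read-out is ctrl% = (test signal − positive control signal)/(negative control signal − positive control signal) × 100. DMSO is the negative control (100%) and a control compound is the positive control (0%). Lower ctrl% means tighter binding.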

[3] = target: Calcium/calmodulin-dependent protein kinase type 1D (Homo sapiens) (UniProt Q8IU85); assay: Inhibition of CAMK1D (unknown origin) assessed as remaining activity at 1 uM by Kinome scan method relative to control
Method in brief: (§1)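 Active-site-dependent competition-binding profiling (KINOMEscan) at 1 μM against a 468-kinase panel; compound supplied from a 10 mM DMSO stock. Read-out is ctrl% = (test signal − positive control signal)/(negative control signal − positive control signal) × 100. DMSO is the negative control (100%) and a control compound the positive control (0%). Lower ctrl% means tighter binding.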

[4] = target: Calcium/calmodulin-dependent protein kinase kinase 1 (Homo sapiens) (UniProt Q8N5S9); assay: Inhibition of CAMKK1 (unknown origin) assessed as remaining activity at 1 uM by Kinome scan method relative to control; method in brief: as §1
[5] = target: Cyclin-dependent kinase 2 (Homo sapiens) (UniProt P24941); assay: Inhibition of CDK2 (unknown origin) assessed as remaining activity at 1 uM by Kinome scan method relative to control; method in brief: as §1
[6] = target: Citron Rho-interacting kinase (Homo sapiens) (UniProt O14578); assay: Inhibition of CIT (unknown origin) assessed as remaining activity at 1 uM by Kinome scan method relative to control; method in brief: as §1
[7] = target: Serine/threonine-protein kinase 17A (Homo sapiens) (UniProt Q9UEE5); assay: Inhibition of DRAK1 (unknown origin) assessed as remaining activity at 1 uM by Kinome scan method relative to control
[8] = target: Dual specificity tyrosine-phosphorylation-regulated kinase 2 (Homo sapiens) (UniProt Q92630); assay: Inhibition of DYRK2 (unknown origin) assessed as remaining activity at 1 uM by Kinome scan method relative to control
[9] = target: Ephrin type-A receptor 2 (Homo sapiens) (UniProt P29317); assay: Inhibition of EPHA2 (unknown origin) assessed as remaining activity at 1 uM by Kinome scan method relative to control
[10] = target: Ephrin type-B receptor 6 (Homo sapiens) (UniProt O15197); assay: Inhibition of EPHB6 (unknown origin) assessed as remaining activity at 1 uM by Kinome scan method relative to control
[11] = target: Receptor-type tyrosine-protein kinase FLT3 (Homo sapiens) (UniProt P36888); assay: Inhibition of FLT3 (unknown origin) assessed as remaining activity at 1 uM by Kinome scan method relative to control
[12] = target: Rhodopsin kinase GRK1 (Homo sapiens) (UniProt Q15835); assay: Inhibition of GRK1 (unknown origin) assessed as remaining activity at 1 uM by Kinome scan method relative to control
[13] = target: Insulin receptor-related protein (Homo sapiens) (UniProt P14616); assay: Inhibition of INSRR (unknown origin) assessed as remaining activity at 1 uM by Kinome scan method relative to control
[14] = target: Mast/stem cell growth factor receptor Kit (Homo sapiens) (UniProt P10721); assay: Inhibition of KIT-autoinhibited (unknown origin) assessed as remaining activity at 1 uM by Kinome scan method relative to control
[15] = target: Mitogen-activated protein kinase kinase kinase 3 (Homo sapiens) (UniProt Q99759); assay: Inhibition of MAP3K3 (unknown origin) assessed as remaining activity at 1 uM by Kinome scan method relative to control
[16] = target: Microtubule-associated serine/threonine-protein kinase 1 (Homo sapiens) (UniProt Q9Y2H9); assay: Inhibition of MAST1 (unknown origin) assessed as remaining activity at 1 uM by Kinome scan method relative to control
[17] = target: Serine/threonine-protein kinase OSR1 (Homo sapiens) (UniProt O95747); assay: Inhibition of OSR1 (unknown origin) assessed as remaining activity at 1 uM by Kinome scan method relative to control
[18] = target: Serine/threonine-protein kinase PAK 1 (Homo sapiens) (UniProt Q13153); assay: Inhibition of PAK1 (unknown origin) assessed as remaining activity at 1 uM by Kinome scan method relative to control
[19] = target: Serine/threonine-protein kinase PAK 4 (Homo sapiens) (UniProt O96013); assay: Inhibition of PAK4 (unknown origin) assessed as remaining activity at 1 uM by Kinome scan method relative to control
[20] = target: Proto-oncogene tyrosine-protein kinase receptor Ret (Homo sapiens) (UniProt P07949); assay: Inhibition of RET (unknown origin) assessed as remaining activity at 1 uM by Kinome scan method relative to control
[21] = target: Serine/threonine-protein kinase TNNI3K (Homo sapiens) (UniProt Q59H18); assay: Inhibition of TNNI3K (unknown origin) assessed as remaining activity at 1 uM by Kinome scan method relative to control
[22] = target: NT-3 growth factor receptor (Homo sapiens) (UniProt Q16288); assay: Inhibition of TRKC (unknown origin) assessed as remaining activity at 1 uM by Kinome scan method relative to control
[23] = target: Dual specificity protein kinase TTK (Homo sapiens) (UniProt P33981); assay: Inhibition of TTK (unknown origin) assessed as remaining activity at 1 uM by Kinome scan method relative to control
[24] = target: Tyrosine-protein kinase TXK (Homo sapiens) (UniProt P42681); assay: Inhibition of TXK (unknown origin) assessed as remaining activity at 1 uM by Kinome scan method relative to control
[25] = target: Serine/threonine-protein kinase WNK3 (Homo sapiens) (UniProt Q9BYP7); assay: Inhibition of WNK3 (unknown origin) assessed as remaining activity at 1 uM by Kinome scan method relative to control
[26] = test system: HepG2; assay: Inhibition of Flag-tagged MST1 Y101F/D109A mutant (unknown origin) in human HepG2 cells assessed as MOB1 phosphorylation level at 0.3 to 10 uM by immunoblot analysis; assay type: cell-based; conditions: dose 0.3-10 µM
[27] = Tmax in male Sprague-Dawley rat at 5 mg/kg, iv measured for 24 hrs by LC-MS/MS analysis; assay type: ADME, organism-based; conditions: in vivo
[28] = Tmax in male Sprague-Dawley rat at 10 mg/kg, po measured for 24 hrs by LC-MS/MS analysis; assay type: ADME, organism-based; conditions: in vivo
[29] = test system: Mus musculus; assay: Protection against APAP induced liver injury in mouse assessed as continual expansion of centrilobular necrotic lesions at 1 mg/kg, ip administered at 1.5 hrs by H&E staining; assay type: functional, organism-based
[30] = test system: Mus musculus; assay: Protection against APAP induced liver injury in mouse assessed as decrease in ALT level at 1 mg/kg, ip administered at 2.5 hrs in the presence of NAC; assay type: functional, organism-based; conditions: Serum

Chain of Citron Rho-interacting kinase (Homo sapiens) (O14578 whole entry): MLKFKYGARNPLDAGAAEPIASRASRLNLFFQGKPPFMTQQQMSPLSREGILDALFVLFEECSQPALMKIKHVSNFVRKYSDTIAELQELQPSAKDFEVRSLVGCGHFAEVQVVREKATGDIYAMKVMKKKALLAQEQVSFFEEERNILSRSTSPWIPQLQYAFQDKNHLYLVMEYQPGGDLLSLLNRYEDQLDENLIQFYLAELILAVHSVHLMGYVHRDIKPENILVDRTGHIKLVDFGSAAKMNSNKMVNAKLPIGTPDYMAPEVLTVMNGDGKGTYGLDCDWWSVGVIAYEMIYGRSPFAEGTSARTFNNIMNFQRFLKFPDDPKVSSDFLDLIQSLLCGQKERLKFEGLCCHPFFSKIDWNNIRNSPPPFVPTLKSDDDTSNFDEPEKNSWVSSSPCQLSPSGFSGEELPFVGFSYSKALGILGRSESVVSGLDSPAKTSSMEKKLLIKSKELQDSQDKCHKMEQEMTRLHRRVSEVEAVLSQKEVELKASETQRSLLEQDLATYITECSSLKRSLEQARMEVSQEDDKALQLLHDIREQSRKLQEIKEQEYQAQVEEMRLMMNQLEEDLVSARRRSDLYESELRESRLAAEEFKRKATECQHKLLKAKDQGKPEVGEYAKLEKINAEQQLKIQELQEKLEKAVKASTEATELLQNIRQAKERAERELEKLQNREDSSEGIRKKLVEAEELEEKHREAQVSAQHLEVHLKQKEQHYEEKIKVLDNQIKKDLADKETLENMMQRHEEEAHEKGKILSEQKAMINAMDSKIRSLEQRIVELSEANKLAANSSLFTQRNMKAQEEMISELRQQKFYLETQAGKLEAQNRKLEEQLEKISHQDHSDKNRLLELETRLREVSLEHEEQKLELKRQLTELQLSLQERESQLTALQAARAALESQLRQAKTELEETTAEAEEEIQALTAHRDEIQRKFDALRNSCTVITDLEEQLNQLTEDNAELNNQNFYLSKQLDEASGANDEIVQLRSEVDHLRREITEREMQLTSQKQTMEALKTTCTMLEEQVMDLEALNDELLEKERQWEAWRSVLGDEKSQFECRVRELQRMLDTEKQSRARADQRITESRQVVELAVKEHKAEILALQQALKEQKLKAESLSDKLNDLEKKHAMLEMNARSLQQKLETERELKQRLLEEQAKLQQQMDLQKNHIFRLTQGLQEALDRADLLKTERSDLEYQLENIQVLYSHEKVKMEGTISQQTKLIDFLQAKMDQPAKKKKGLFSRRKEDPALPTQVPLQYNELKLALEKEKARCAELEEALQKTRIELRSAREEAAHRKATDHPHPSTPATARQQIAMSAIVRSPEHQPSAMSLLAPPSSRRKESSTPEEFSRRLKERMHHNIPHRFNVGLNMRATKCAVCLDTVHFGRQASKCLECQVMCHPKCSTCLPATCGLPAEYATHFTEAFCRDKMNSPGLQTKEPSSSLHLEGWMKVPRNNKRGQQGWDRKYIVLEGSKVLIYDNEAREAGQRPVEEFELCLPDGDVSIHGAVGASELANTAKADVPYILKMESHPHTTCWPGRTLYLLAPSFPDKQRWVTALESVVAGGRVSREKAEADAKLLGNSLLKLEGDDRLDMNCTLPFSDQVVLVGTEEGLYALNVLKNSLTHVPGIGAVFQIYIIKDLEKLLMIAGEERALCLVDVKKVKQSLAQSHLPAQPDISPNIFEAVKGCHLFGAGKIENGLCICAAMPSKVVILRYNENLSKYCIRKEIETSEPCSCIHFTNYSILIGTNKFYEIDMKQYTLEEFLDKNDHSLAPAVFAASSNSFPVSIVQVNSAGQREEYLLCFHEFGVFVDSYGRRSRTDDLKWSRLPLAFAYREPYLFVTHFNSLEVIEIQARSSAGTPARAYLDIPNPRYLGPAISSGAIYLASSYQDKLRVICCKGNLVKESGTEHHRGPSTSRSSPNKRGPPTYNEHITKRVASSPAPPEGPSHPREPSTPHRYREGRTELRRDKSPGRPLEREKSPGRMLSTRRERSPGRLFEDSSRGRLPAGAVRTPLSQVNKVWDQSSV
Chain of Receptor-type tyrosine-protein kinase FLT3 (Homo sapiens) (P36888 whole entry): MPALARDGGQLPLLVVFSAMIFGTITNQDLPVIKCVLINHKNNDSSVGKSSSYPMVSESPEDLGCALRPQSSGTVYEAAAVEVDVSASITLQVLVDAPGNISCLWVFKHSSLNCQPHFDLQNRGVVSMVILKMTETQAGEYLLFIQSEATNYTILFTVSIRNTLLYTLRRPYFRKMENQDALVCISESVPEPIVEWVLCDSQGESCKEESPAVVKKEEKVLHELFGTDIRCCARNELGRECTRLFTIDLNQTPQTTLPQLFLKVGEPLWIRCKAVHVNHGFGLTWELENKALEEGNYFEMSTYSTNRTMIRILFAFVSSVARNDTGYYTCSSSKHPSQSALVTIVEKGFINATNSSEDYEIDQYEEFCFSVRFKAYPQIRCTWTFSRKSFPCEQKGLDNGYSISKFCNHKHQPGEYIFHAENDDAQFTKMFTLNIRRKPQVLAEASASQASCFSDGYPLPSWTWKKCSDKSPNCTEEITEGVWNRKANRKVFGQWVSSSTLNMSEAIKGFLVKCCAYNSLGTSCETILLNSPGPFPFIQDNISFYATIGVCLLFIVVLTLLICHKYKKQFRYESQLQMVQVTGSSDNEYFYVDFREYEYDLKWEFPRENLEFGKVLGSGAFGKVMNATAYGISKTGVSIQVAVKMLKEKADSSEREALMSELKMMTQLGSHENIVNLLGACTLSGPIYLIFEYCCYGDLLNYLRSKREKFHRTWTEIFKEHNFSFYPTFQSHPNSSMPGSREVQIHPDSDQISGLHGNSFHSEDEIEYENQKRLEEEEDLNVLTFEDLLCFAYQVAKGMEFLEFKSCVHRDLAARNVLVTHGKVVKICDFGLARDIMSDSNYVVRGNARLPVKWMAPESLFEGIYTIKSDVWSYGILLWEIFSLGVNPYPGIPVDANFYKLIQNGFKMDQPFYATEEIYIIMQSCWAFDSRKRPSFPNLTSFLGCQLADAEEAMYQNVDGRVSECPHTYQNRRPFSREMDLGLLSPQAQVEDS
Chain of Ephrin type-A receptor 2 (Homo sapiens) (P29317 whole entry): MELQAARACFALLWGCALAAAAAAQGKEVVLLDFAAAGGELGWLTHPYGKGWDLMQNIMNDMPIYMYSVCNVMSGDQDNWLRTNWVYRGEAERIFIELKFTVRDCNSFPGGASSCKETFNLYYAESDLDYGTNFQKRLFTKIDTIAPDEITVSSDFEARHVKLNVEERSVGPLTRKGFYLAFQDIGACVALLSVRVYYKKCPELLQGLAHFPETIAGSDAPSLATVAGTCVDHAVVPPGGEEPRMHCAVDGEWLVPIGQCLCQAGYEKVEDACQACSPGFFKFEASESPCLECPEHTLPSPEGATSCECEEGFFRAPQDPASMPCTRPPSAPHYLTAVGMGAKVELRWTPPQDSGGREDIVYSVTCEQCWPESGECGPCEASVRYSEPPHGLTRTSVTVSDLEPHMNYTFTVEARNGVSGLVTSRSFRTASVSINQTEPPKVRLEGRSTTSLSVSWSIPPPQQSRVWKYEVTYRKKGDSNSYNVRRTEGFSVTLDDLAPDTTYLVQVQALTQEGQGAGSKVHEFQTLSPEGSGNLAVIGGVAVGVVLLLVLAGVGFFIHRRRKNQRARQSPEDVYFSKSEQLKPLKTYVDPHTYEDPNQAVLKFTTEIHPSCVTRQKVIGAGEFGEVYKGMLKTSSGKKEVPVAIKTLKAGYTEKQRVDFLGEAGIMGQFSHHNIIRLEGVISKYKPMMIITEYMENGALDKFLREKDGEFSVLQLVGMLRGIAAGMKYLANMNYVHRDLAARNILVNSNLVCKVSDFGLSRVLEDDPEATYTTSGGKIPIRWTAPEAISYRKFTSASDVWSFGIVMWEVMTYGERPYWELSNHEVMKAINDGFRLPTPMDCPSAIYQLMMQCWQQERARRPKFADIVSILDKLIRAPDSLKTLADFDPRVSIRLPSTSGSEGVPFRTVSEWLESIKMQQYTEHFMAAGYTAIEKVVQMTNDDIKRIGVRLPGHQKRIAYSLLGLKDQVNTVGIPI
Chain of Serine/threonine-protein kinase PAK 4 (Homo sapiens) (O96013 whole entry, looked up): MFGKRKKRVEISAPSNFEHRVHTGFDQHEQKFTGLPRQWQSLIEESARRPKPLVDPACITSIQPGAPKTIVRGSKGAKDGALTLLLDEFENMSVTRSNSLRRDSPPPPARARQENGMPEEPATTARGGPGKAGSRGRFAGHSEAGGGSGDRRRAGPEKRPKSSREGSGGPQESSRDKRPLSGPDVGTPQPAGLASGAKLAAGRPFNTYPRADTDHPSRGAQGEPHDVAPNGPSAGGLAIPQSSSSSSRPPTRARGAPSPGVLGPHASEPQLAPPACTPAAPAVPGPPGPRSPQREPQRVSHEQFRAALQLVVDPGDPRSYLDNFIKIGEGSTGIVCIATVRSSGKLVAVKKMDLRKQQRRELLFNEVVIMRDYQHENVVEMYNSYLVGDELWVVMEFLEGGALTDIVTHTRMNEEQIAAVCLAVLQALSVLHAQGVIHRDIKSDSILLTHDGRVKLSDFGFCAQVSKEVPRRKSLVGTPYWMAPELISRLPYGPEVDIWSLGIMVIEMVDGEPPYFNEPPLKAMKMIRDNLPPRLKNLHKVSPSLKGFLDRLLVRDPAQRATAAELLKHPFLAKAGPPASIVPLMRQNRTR
Chain of Tyrosine-protein kinase TXK (Homo sapiens) (P42681 whole entry): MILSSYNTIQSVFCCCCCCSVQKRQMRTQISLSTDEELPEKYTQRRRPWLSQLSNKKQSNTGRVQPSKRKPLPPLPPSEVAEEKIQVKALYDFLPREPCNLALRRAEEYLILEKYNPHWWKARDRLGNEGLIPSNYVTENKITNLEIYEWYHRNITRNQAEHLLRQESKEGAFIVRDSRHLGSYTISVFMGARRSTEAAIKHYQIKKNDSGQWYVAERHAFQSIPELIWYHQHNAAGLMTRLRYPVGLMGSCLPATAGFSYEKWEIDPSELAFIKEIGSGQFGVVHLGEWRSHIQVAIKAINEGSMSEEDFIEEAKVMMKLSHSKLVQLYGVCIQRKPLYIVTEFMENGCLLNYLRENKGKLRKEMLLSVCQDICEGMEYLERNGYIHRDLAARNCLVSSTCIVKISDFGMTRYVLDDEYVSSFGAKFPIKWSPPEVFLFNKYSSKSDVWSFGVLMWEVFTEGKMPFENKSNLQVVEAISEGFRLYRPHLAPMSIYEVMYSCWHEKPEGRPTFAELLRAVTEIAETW

CN1C(=O)c2sccc2N(C)c2nc(Nc3ccc(S(N)(=O)=O)cc3)ncc21
Activity [1]: 14%
Activity [2]: 96%
Activity [3]: 100%
Activity [4]: 80%
Activity [5]: 90%
Activity [6]: 96%
Activity [7]: 100%
Activity [8]: 84%
Activity [9]: 99%
Activity [10]: 100%
Activity [11]: 100%
Activity [12]: 94%
Activity [13]: 100%
Activity [14]: 100%
Activity [15]: 2%
Activity [16]: 80%
Activity [17]: 81%
Activity [18]: 100%
Activity [19]: 86%
Activity [20]: 100%
Activity [21]: 100%
Activity [22]: 55%
Activity [23]: 99%
Activity [24]: 90%
Activity [25]: 71%
inhibition [26]: Active
Tmax [27]: 4.98 min
Tmax [28]: 3 h
Activity [29]: Active
Activity [30]: Active
